What was measured:
Escherichia coli [1] = experiment: Antibacterial activity against Escherichia coli K12 containing PhoU mutant assessed as cell count in stationary phase at 3 ug/ml after 1 week; assay type: functional
How it was run: (§1)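 Log-phase or stationary-phase cultures were exposed to ampicillin (100 μg/ml) or norfloxacin (3 μg/ml) in MOPS minimal medium, pH 5.0, at 37°C without shaking, for 5 h to 10 days. Aliquots were saline-washed and plated on LB for CFU/ml.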

Escherichia coli [2] = experiment: Antibacterial activity against Escherichia coli K12 containing deletion deltaphoU mutant assessed as cell count in log phase at 3 ug/ml after 5 hrs; assay type: functional
How it was run: (§2)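 Log-phase or stationary-phase cultures of the ΔphoU deletion mutant (Datsenko–Wanner construction) were exposed to norfloxacin 3 μg/ml in MOPS minimal medium, pH 5.0, at 37°C without shaking, for up to 10 days. Sampled aliquots were washed in saline and plated on LB agar for CFU/ml.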

Escherichia coli [3] = experiment: Antibacterial activity against Escherichia coli K12 containing PhoU mutant assessed as cell count in stationary phase at 3 ug/ml after 10 days; assay type: functional; how it was run: as §1
Escherichia coli [4] = experiment: Antibacterial activity against Escherichia coli K12 containing deletion deltaphoU mutant assessed as cell count in stationary phase at 3 ug/ml after 1 week; assay type: functional; how it was run: as §2
Escherichia coli [5] = experiment: Antibacterial activity against Escherichia coli K12 PhoU wild type W3110 assessed as cell count in stationary phase at 3 ug/ml after 1 day; assay type: functional; how it was run: as §1
Escherichia coli [6] = experiment: Antibacterial activity against Escherichia coli K12 mutant JHU313 containing plasmid vector at 4 ug/ml after 48 hrs by disc diffusion method; assay type: functional
How it was run: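 Kirby-Bauer paper-disc assay: log-phase E. coli (10⁸ bacteria) grown in LB broth, spread on LB agar for confluent growth; 7 mm nitrocellulose discs soaked with antibiotic solution at the listed concentration (μg/ml) placed on surface; incubated 37°C for 48 h; diameter of growth-inhibition zone measured in mm. Strain is the phoU transposon mutant transformed by electroporation with empty vector control.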

Escherichia coli [7] = experiment: Antibacterial activity against Escherichia coli K12 mutant JHU313 at 2 ug/ml after 48 hrs by disc diffusion method; assay type: functional
How it was run: (§3)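 Kirby-Bauer disc assay: log-phase LB culture was spread on LB agar for confluent growth. 7-mm nitrocellulose discs were soaked in antibiotic at the listed concentration and placed on the agar. After 48 h at 37°C, the diameter of the inhibition zone was measured in mm.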

Escherichia coli [8] = experiment: Antibacterial activity against Escherichia coli K12 containing PhoU mutant assessed as cell count in log phase at 3 ug/ml after 1 week; assay type: functional; how it was run: as §1
Escherichia coli [9] = experiment: Antibacterial activity against Escherichia coli K12 PhoU wild type W3110 assessed as cell count in stationary phase at 3 ug/ml after 5 days; assay type: functional; how it was run: as §1
Escherichia coli [10] = experiment: Antibacterial activity against Escherichia coli K12 mutant JHU313 containing plasmid PhoU at 0.1 ug/ml after 48 hrs by disc diffusion method; assay type: functional; how it was run: as §3
Escherichia coli [11] = experiment: Antibacterial activity against Escherichia coli K12 containing deletion deltaphoU mutant assessed as cell count in log phase at 3 ug/ml after 5 days; assay type: functional; how it was run: as §2
Escherichia coli [12] = experiment: Antibacterial activity against Escherichia coli K12 PhoU wild type W3110 assessed as cell count in log phase at 3 ug/ml after 1 day; assay type: functional; how it was run: as §1
Escherichia coli [13] = experiment: Antibacterial activity against Escherichia coli K12 PhoU wild type W3110 assessed as cell count in log phase at 100 ug/ml after 1 week; assay type: functional
How it was run: (§4)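 Log-phase or stationary-phase cultures exposed to ampicillin 100 μg/ml in MOPS minimal medium (pH 5.0) at 37°C without shaking, for 5 h up to 10 days. Aliquots were taken at each time point, washed in saline and plated on LB plates for viable CFU/ml.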

Escherichia coli [14] = experiment: Antibacterial activity against Escherichia coli K12 mutant JHU313 at 100 ug/ml after 48 hrs by disc diffusion method; assay type: functional; how it was run: as §3
Escherichia coli [15] = experiment: Antibacterial activity against Escherichia coli K12 PhoU wild type W3110 assessed as cell count in log phase at 100 ug/ml after 1 day; assay type: functional; how it was run: as §4
Escherichia coli [16] = experiment: Antibacterial activity against Escherichia coli K12 mutant JHU313 assessed as cell count at 100 ug/ml

In the case of CCn1cc(C(=O)O)c(=O)c2cc(F)c(N3CCNCC3)cc21 [NORFLOXACIN], the CFU (Escherichia coli [1]) is reported as 0 mL⁻¹, the CFU (Escherichia coli [2]) is reported as 5 10^7/ml and the CFU (Escherichia coli [3]) is reported as 0 mL⁻¹. For the same molecule, the CFU (Escherichia coli [4]) was 0 mL⁻¹, the CFU (Escherichia coli [5]) was 4 10^9/ml and the inhibition zone (IZ) (Escherichia coli [6]) was 44 mm. For the same molecule, the inhibition zone (IZ) (Escherichia coli [7]) was 34 mm, the CFU (Escherichia coli [8]) was 0 mL⁻¹ and the CFU (Escherichia coli [9]) was 4 10^6/ml. The inhibition zone (IZ) (Escherichia coli [10]) was 27 mm, the CFU (Escherichia coli [11]) was 0 mL⁻¹ and the CFU (Escherichia coli [12]) was 4 10^6/ml.
CC1(C)S[C@@H]2[C@H](NC(=O)[C@H](N)c3ccccc3)C(=O)N2[C@H]1C(=O)O [AMPICILLIN] gave a CFU (Escherichia coli [13]) of 0 mL⁻¹, an inhibition zone (IZ) (Escherichia coli [14]) of 40 mm and a CFU (Escherichia coli [15]) of 10 mL⁻¹. For the same molecule, the CFU (Escherichia coli [16]) was 1.4 10^7/ml.
